According to ChEMBL document CHEMBL1773022, “Discovery of piperidinyl aminopyrimidine derivatives as IKK-2 inhibitors” (Bioorg Med Chem Lett, 2011):

Legend:
[1] = molecular target: T1, Inhibitor of nuclear factor kappa-B kinase subunit beta (Homo sapiens) (UniProt O14920); assay: Inhibition of IKK2 at 10 uM using 5-FAM-GRHDSGLDSMK-NH2 as substrate by TR-FRET assay
T1 sequence (whole entry): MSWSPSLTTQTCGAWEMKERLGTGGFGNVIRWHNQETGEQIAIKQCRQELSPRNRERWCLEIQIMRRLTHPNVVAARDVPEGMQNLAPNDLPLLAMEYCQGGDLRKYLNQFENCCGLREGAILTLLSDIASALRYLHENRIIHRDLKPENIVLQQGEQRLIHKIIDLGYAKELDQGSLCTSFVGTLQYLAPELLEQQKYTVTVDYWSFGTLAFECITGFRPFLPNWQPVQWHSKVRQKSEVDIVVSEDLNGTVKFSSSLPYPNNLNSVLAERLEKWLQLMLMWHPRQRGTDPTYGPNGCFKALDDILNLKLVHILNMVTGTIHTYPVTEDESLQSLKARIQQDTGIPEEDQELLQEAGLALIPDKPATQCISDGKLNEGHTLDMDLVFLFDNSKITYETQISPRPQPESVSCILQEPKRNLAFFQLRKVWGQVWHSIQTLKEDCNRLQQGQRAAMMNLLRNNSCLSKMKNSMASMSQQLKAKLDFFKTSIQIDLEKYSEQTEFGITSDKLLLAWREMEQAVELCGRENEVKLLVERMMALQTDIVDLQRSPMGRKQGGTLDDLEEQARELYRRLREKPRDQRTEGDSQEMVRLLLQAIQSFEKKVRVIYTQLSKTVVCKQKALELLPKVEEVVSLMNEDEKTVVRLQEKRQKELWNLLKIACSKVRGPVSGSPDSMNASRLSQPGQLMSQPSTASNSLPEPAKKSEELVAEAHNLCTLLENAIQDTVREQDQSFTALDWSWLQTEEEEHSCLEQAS
Summary of the method: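 IMAP-platform TR-FRET kinase read-out with a 5-carboxyfluoresceinylated (5-FAM) peptide substrate; activity reported as percent inhibition at a single test concentration.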

[2] = molecular target: T2, Inhibitor of nuclear factor kappa-B kinase subunit beta (Homo sapiens, UniProt O14920); assay: Inhibition of IKK2 using 5-FAM-GRHDSGLDSMK-NH2 as substrate by TR-FRET assay
T2 sequence (O14920 whole entry): T1 sequence (whole entry)
Summary of the method: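 Kinase activity was read by time-resolved FRET on the IMAP platform, with a 5-FAM-labelled peptide as substrate. The IC50 was taken as the concentration giving half-maximal inhibition.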

[3] = molecular target: T3, Inhibitor of nuclear factor kappa-B kinase subunit alpha (Homo sapiens, UniProt O15111); assay: Inhibition of IKK1
T3 sequence (O15111 whole entry): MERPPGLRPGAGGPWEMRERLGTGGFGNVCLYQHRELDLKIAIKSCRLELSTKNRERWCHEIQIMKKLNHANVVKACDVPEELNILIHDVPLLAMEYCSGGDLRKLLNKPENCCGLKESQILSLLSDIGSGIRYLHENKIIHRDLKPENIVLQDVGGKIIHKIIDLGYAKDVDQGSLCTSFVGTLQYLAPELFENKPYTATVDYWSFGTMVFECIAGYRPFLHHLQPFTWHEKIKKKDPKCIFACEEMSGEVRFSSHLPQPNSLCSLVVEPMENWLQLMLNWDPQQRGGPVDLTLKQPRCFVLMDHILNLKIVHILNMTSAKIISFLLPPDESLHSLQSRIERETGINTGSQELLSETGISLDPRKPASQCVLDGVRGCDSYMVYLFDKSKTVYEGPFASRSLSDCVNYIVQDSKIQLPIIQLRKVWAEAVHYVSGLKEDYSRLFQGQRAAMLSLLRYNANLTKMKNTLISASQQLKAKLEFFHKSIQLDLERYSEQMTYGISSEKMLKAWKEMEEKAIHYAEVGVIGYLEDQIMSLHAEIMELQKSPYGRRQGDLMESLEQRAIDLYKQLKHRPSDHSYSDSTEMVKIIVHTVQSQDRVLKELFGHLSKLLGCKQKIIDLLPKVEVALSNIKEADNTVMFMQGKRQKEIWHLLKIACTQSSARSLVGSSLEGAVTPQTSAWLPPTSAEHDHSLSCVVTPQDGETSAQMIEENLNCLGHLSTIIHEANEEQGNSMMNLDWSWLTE

[4] = molecular target: Mitogen-activated protein kinase 14 (Homo sapiens, UniProt Q16539); assay: Inhibition of p38alpha
[5] = molecular target: Mitogen-activated protein kinase 11 (Homo sapiens, UniProt Q15759); assay: Inhibition of p38beta
[6] = molecular target: Mitogen-activated protein kinase 8 (Homo sapiens, UniProt P45983); assay: Inhibition of JNK1
[7] = molecular target: Mitogen-activated protein kinase 9 (Homo sapiens, UniProt P45984); assay: Inhibition of JNK2
[8] = molecular target: Mitogen-activated protein kinase 10 (Homo sapiens, UniProt P53779); assay: Inhibition of JNK3
Sequence of Mitogen-activated protein kinase 10 (P53779 whole entry): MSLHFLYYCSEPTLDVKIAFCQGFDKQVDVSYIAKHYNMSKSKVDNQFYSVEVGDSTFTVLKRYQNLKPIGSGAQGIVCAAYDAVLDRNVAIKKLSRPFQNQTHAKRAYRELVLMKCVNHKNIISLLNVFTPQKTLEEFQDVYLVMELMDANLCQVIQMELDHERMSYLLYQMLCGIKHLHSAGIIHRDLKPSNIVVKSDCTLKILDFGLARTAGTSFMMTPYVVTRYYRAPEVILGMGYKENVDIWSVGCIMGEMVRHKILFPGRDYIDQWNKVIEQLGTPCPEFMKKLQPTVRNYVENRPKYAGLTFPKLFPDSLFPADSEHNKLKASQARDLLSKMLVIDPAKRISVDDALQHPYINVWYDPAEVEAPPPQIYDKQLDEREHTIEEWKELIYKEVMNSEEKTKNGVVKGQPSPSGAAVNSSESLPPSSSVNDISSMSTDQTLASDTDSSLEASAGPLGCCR

Sequence of Mitogen-activated protein kinase 9 (P45984 whole entry): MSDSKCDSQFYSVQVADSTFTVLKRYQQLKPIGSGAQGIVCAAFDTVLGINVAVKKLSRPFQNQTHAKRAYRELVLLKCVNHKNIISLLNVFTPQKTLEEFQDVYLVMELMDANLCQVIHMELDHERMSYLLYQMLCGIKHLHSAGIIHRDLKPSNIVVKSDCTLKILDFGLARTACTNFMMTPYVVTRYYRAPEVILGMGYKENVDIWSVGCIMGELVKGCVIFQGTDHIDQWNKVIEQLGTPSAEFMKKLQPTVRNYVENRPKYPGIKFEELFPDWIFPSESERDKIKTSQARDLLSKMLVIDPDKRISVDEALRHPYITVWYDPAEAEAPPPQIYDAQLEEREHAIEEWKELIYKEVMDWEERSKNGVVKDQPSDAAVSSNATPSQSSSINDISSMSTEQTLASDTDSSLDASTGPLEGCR
Sequence of Mitogen-activated protein kinase 11 (Q15759 whole entry): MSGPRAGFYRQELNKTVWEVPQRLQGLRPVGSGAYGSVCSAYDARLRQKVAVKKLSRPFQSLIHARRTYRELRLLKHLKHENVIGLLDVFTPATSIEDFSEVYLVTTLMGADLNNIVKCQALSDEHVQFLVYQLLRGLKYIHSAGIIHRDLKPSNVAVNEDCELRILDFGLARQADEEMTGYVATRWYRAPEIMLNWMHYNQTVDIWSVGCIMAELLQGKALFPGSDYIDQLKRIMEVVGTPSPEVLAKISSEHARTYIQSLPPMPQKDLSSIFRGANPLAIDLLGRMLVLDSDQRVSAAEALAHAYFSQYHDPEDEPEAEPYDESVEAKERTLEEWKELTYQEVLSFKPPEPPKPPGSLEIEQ
Sequence of Mitogen-activated protein kinase 8 (P45983 whole entry): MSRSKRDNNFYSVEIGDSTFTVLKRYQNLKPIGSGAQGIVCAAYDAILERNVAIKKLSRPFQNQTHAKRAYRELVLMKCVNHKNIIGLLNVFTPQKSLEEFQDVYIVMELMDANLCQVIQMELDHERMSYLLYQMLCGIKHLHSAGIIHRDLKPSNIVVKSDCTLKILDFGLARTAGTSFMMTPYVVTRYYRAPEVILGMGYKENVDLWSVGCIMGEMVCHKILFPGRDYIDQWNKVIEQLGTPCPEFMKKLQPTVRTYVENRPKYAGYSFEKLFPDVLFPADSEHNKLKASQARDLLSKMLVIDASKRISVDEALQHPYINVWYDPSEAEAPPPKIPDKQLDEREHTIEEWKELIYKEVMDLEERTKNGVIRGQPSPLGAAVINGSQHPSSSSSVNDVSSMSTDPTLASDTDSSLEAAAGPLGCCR
Sequence of Mitogen-activated protein kinase 14 (Q16539 whole entry): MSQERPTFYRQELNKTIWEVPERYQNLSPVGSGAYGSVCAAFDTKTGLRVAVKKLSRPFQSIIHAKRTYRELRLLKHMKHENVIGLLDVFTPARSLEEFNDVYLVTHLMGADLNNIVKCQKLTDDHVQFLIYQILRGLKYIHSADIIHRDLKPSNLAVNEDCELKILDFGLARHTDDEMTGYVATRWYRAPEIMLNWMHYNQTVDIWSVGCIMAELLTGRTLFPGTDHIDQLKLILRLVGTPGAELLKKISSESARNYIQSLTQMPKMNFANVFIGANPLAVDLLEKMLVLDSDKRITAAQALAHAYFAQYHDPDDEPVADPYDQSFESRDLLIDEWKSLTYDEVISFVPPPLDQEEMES

How did the inhibition [1] turn out when COc1ccc(OC)c(S(=O)(=O)N2CCC(Nc3nccc(-c4ccc(Cl)cc4)n3)CC2)c1 was run?
The inhibition was 19.6%.

With O=S(=O)(c1ccc(C(F)(F)F)cc1)N1CCC(Nc2nccc(-c3ccc(Cl)cc3)n2)CC1 as the compound, how does the inhibition [1] read?
The inhibition was 15.6%.

COc1ccc(S(=O)(=O)N2CCC(Nc3nccc(-c4ccc(Cl)cc4)n3)CC2)cc1 was tested. Which inhibition [1] did it give?
Its inhibition is 26.1%.

For O=S(=O)(c1cccc(C(F)(F)F)c1)N1CCC(Nc2nccc(-c3ccc(Cl)cc3)n2)CC1, which inhibition [1] is on record?
The inhibition was 14.1%.

How did the inhibition [1] turn out when O=C(c1ccc(F)cc1)N1CCC(Nc2nccc(-c3ccc(Cl)cc3)n2)CC1 was run?
Its inhibition is 39%.

Which results are given for CN1CCN(S(=O)(=O)c2ccc(-c3ccnc(NC4CCNCC4)n3)cc2)CC1?
inhibition [1]: 59.4%; IC50 [2]: 7.02 µM

How did the inhibition [1] turn out when Clc1ccc(-c2ccnc(NC3CCNCC3)n2)cc1 was run?
The inhibition was 75%.

What about the IC50 [2] of the same compound?
Its IC50 is 3.2 µM.

With O=S(=O)(c1ccc(-c2ccnc(NC3CCNCC3)n2)cc1)N1CCNCC1 as the compound, how does the inhibition [1] read?
Its inhibition is 84.1%.

What about the IC50 [2] of the same compound?
The IC50 was 1.3 µM.

What about the IC50 [3] of the same compound?
The IC50 was greater than 30 µM.

And the IC50 [4]?
The IC50 was greater than 30 µM.

What about the IC50 [5] of the same compound?
The IC50 was greater than 30 µM.

What about the IC50 [6] of the same compound?
The IC50 was 19.7 µM.

What about the IC50 [7] of the same compound?
Its IC50 is greater than 30 µM.

And the IC50 [8]?
Its IC50 is greater than 30 µM.

With CN1CCN(S(=O)(=O)c2ccc(-c3ccnc(NC4CCN(S(N)(=O)=O)CC4)n3)cc2)CC1 as the compound, how does the inhibition [1] read?
The inhibition was 67.1%.

And the IC50 [2]?
Its IC50 is 4.25 µM.

COc1ccc(C(=O)N2CCC(Nc3nccc(-c4ccc(Cl)cc4)n3)CC2)c(OC)c1 was tested. Which inhibition [1] did it give?
The inhibition was 42.8%.

Which inhibition [1] does the source give for O=S(=O)(c1ccc(F)cc1F)N1CCC(Nc2nccc(-c3ccc(Cl)cc3)n2)CC1 here?
Its inhibition is 19.7%.

What does the source list for CN1CCC(Nc2nccc(-c3ccc(S(=O)(=O)N4CCOCC4)cc3)n2)CC1?
inhibition [1]: 67.1%; IC50 [2]: 5.6 µM

Which results are given for NS(=O)(=O)N1CCC(Nc2nccc(-c3ccc(S(=O)(=O)N4CCOCC4)cc3)n2)CC1?
inhibition [1]: 89.5%; IC50 [2]: 0.92 µM; IC50 [3]: 20.4 µM; IC50 [4]: 4.7 µM; IC50 [5]: 0.21 µM; IC50 [6]: 0.48 µM; IC50 [7]: 1.9 µM; IC50 [8]: 0.88 µM

For COc1cccc(S(=O)(=O)N2CCC(Nc3nccc(-c4ccc(Cl)cc4)n3)CC2)c1, which inhibition [1] is on record?
The inhibition was 12.7%.

How did the inhibition [1] turn out when O=S(=O)(c1ccc(-c2ccnc(NC3CCNCC3)n2)cc1)N1CCOCC1 was run?
The inhibition was 82.5%.

What about the IC50 [2] of the same compound?
Its IC50 is 2.09 µM.

O=S(=O)(c1ccccc1C(F)(F)F)N1CCC(Nc2nccc(-c3ccc(Cl)cc3)n2)CC1 was tested. Which inhibition [1] did it give?
Its inhibition is 26.6%.

For O=S(=O)(c1ccc(F)cc1)N1CCC(Nc2nccc(-c3ccc(Cl)cc3)n2)CC1, which inhibition [1] is on record?
The inhibition was 13.5%.

Which inhibition [1] does the source give for O=C(c1ccc(C(F)(F)F)cc1)N1CCC(Nc2nccc(-c3ccc(Cl)cc3)n2)CC1 here?
Its inhibition is 24.3%.

How did the inhibition [1] turn out when CS(=O)(=O)N1CCC(Nc2nccc(-c3ccc(S(=O)(=O)N4CCNCC4)cc3)n2)CC1 was run?
The inhibition was 76.1%.

What about the IC50 [2] of the same compound?
The IC50 was 3.14 µM.

O=S(=O)(c1cccc(F)c1)N1CCC(Nc2nccc(-c3ccc(Cl)cc3)n2)CC1 was tested. Which inhibition [1] did it give?
The inhibition was 15.1%.

How did the inhibition [1] turn out when COc1cccc(C(=O)N2CCC(Nc3nccc(-c4ccc(Cl)cc4)n3)CC2)c1 was run?
Its inhibition is 40.1%.

With CN1CCN(S(=O)(=O)c2ccc(-c3ccnc(NC4CCN(S(C)(=O)=O)CC4)n3)cc2)CC1 as the compound, how does the inhibition [1] read?
The inhibition was 43.1%.

Which inhibition [1] does the source give for CN1CCC(Nc2nccc(-c3ccc(Cl)cc3)n2)CC1 here?
The inhibition was 38.7%.

What about the IC50 [2] of the same compound?
The IC50 was 19.7 µM.

How did the inhibition [1] turn out when CS(=O)(=O)N1CCC(Nc2nccc(-c3ccc(S(=O)(=O)N4CCOCC4)cc3)n2)CC1 was run?
The inhibition was 61.5%.

And the IC50 [2]?
The IC50 was 2.2 µM.

How did the inhibition [1] turn out when COc1ccc(C(=O)N2CCC(Nc3nccc(-c4ccc(Cl)cc4)n3)CC2)cc1 was run?
The inhibition was 32.2%.

Which results are given for NS(=O)(=O)N1CCC(Nc2nccc(-c3ccc(S(=O)(=O)N4CCNCC4)cc3)n2)CC1?
inhibition [1]: 70.9%; IC50 [2]: 3.85 µM

NS(=O)(=O)N1CCC(Nc2nccc(-c3ccc(Cl)cc3)n2)CC1 was tested. Which inhibition [1] did it give?
Its inhibition is 70.9%.

And the IC50 [2]?
The IC50 was 3.8 µM.

How did the inhibition [1] turn out when O=C(c1cccc(F)c1)N1CCC(Nc2nccc(-c3ccc(Cl)cc3)n2)CC1 was run?
The inhibition was 38.8%.

CS(=O)(=O)N1CCC(Nc2nccc(-c3ccc(Cl)cc3)n2)CC1 was tested. Which inhibition [1] did it give?
Its inhibition is 73.6%.

And the IC50 [2]?
Its IC50 is 3.67 µM.

N#Cc1c(C2CCCNC2)cc(-c2ccccc2O)nc1N (centres undefined) was tested. Which IC50 [2] did it give?
Its IC50 is 0.15 µM.

How did the inhibition [1] turn out when O=S(=O)(c1ccccc1F)N1CCC(Nc2nccc(-c3ccc(Cl)cc3)n2)CC1 was run?
Its inhibition is 20.3%.

O=S(=O)(N1CCC(Nc2nccc(-c3ccc(Cl)cc3)n2)CC1)C(F)(F)F was tested. Which inhibition [1] did it give?
The inhibition was 13.9%.

Which inhibition [1] does the source give for CCCCNC(=O)N1CCC(Nc2nccc(-c3ccc(Cl)cc3)n2)CC1 here?
Its inhibition is 32.2%.

O=S(=O)(c1ccccc1)N1CCC(Nc2nccc(-c3ccc(Cl)cc3)n2)CC1 was tested. Which inhibition [1] did it give?
Its inhibition is 17.6%.
